Source: PubChem (The Scripps Research Institute Molecular Screening Center)
Compounds with a hit are over-represented: about 4.5% of the library has one in this group of screens.
TAAR1 antag – human TAAR1 antagonists, primary screen, Fluo-8 calcium fluorescence, CHO RD-HGA16 cells | Trace amine-associated receptor 1 (Homo sapiens), Q96RJ0 | antagonist | inhibition, % at 3 µM | 1.5% of 360,000 active;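 active = inhibition above a per-plate cutoff, the mean inhibition of test compounds on that plate plus 3 SD, cut at about 49% in these data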
Target sequence (Q96RJ0 whole entry, looked up): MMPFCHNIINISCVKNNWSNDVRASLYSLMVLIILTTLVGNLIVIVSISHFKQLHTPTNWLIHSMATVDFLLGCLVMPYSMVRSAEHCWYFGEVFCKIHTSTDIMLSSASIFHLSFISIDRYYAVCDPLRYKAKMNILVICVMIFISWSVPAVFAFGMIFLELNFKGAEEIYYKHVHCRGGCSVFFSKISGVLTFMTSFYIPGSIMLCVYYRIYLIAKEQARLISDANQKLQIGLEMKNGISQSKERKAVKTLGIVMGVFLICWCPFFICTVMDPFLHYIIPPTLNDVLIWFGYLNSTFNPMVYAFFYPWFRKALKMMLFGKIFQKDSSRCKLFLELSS
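Material: RD-HGA16 CHO cells with stable hTAAR1 and Gα16; Dosing: single nominal final test compound concentration of 3 µM; Schedule: seeding 17-24 h prior, 75-min 37 °C, 30-min RT dye loading; Detection: kinetic Fluo-8 calcium fluorescence measurement; Measure: % inhibition from peak post-agonist over basal fluorescence ratio; Benchmarks: vehicle and agonist controls.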
GPR7 antagonist – GPR7 receptor antagonists, primary screen, cell-based, fluorescence, single concentration | AID 1861, 2009 | Neuropeptides B/W receptor type 1 (Homo sapiens), P48145 | GPR7-expressing cells, fluorescence antagonist assay | 1.1% of 290,000 active | inhibition, % at 4.4 µM; in the data active = inhibition above about 16%, passing the limit was not always enough;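 note: cells stimulated with the agonist NPW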
Target sequence (P48145 whole entry, looked up): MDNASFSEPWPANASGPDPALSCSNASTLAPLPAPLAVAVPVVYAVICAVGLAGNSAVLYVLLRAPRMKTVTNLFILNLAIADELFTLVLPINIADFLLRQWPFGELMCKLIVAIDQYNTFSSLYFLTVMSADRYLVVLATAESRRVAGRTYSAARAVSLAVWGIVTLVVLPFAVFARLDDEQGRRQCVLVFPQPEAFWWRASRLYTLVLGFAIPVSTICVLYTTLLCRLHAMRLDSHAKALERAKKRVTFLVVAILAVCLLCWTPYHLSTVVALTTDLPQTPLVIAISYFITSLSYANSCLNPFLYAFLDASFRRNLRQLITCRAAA
OX1R antag-1 – OX1R (HCRTR1) antagonists, primary screen, fluorescence, CHO/OX1R cells, Fluo-8 calcium, orexin A. Orexin/Hypocretin receptor type 1 (Homo sapiens), O43613. Fluo-8 calcium fluorescence. inhibition, % at 5 µM. 0.43% of 330,000 active. AID 434989, 2010;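 active = inhibition above its plate's threshold, mean inhibition of all tested compounds on the plate plus 3 SD, cut at about 37% in these data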
OX1R antag-2 – antagonists of human orexin 1 receptor (OX1R); Orexin/Hypocretin receptor type 1 (Homo sapiens), O43613; OX1R-expressing cells, FRET antagonist read-out; inhibition, % at 6.6 µM; 1.8% of 330,000 active; in the data active = inhibition mostly above about 38%, no sharp cut-off; inactive = mostly below about 40%
TAAR1 ag – human TAAR1 agonists, primary screen, Fluo-8 calcium fluorescence, CHO RD-HGA16 cells. vehicle wells 0%, saturating PEA agonist 100%. Trace amine-associated receptor 1 (Homo sapiens), Q96RJ0. activation, % at 3 µM. 0.99% of 360,000 active. AID 624467, 2012;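 active = activation above the mean activation of all test compounds in the run plus 3 SD, cut at about 38% in these data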
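Test system: RD-HGA16 (CHO) cells co-expressing Gα16 and hTAAR1 | Doses: Single dose, 3 µM | Schedule: 17-24 h seeding, 75 min 37 °C dye, 30 min RT | Evaluation: % activation from peak over basal fluorescence ratio, DMSO-to-PEA scaled | Technique: Kinetic Fluo-8 calcium fluorescence | Benchmarks: Low control DMSO, high control PEA (EC100)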
CHO parental Ca – ATP-evoked calcium signal inhibitors, parental CHO, primary screen, counter-screen for OX1R antagonist project, cell-based, fluorescence, Fluo-8 calcium dye. inhibition, % at 5.6 µM. parental CHO-K1, ATP-induced calcium, Fluo-8 fluorescence. 0.63% of 330,000 active;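 active = inhibition above that plate's mean sample inhibition plus 3 SD, cut at about 26% in these data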
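Test system: parental CHO cells; detection: calcium-sensitive Fluo-8 fluorescence; evaluation: percent inhibition of calcium signal; also added: ATP as calcium-mobilizing challenge; repeats: one well per compound; control set: ATP-challenged DMSO wells low, unchallenged DMSO wells high; compound: single nominal dose of 5.6 µM per compound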
Hits are given with their value; 0 = inactive; - = no result given.

SMILES	TAAR1 antag	GPR7 antagonist	OX1R antag-1	OX1R antag-2	TAAR1 ag	CHO parental Ca
COc1ccc(NS(=O)(=O)c2ccc(C(=O)N(C)Cc3cccs3)cc2)cc1	0	-	-	-	45	-
Cc1c(C(=O)OCC(=O)N(C)Cc2ccc(Cl)cc2)oc2ccccc12	0	-	0	53	0	0
CC(C)(C)N1CC(C(=O)Nc2ccc(C#N)cc2)CC1=O (stereo not drawn)	0	0	0	0	0	0
CCN(CC)S(=O)(=O)c1ccc(O)c(NC(=O)c2cc(-c3cc(OC)c(OC)c(OC)c3)nc3ccccc23)c1	-	0	0	68	-	0
CC1CN(C(=O)c2cc([N+](=O)[O-])cc([N+](=O)[O-])c2)CC(C)O1 (stereo not drawn)	0	0	0	62	0	0
Cc1ccn2c(c1)nc(=S)n2C(=O)c1ccccc1	0	0	0	0	0	0
COC(=O)c1cc(C(=O)N2CCN(c3cccc(Cl)c3)CC2)cc([N+](=O)[O-])c1	0	0	0	0	0	0
CCOC(=O)[C@]12CCC=C1N(CCC1=CCCCC1)C(=O)[C@H](CC(=O)NCc1cccs1)C2	0	-	-	-	0	-
CN(c1ccccc1)S(=O)(=O)c1cccc(C(=O)NNC(=O)c2ccccc2)c1	0	0	0	46	0	0
COc1ccc(CNC(=O)c2cccc3c(-c4cccc(C(N)=O)c4)coc23)cc1OC	55.7	-	-	-	0	-
Nc1ccc2cc3[nH]c4cc(N)ccc4c3nc2c1	63.2	-	-	-	78.1	-
CC(C)(C)c1cc(NCc2ccccn2)n2ncc(-c3ccc(Cl)cc3)c2n1	0	0	0	0	0	0
COc1ccccc1C(=O)Nc1ccc2c(c1)CCCN2C(=O)c1ccccc1	0	0	0	0	0	0
COc1ccc(Cl)cc1CC1(C)C(=O)Nc2c(Cl)cccc21 (stereo not drawn)	0	-	-	-	0	-
O=C(CCCC(=O)c1ccccc1)NCCc1ccccc1F	73	0	0	0	40	0
Fc1ccc(/C=C2\CCCC3=C2Nc2ncnn2C3c2ccc(F)cc2)cc1 (stereo not drawn)	65	0	0	0	0	0
CCOC(=O)/C(N=Nc1c(C)n(C)n(-c2ccccc2)c1=O)=C(/O)c1ccccc1	0	0	0	52	0	0
O=C(N/N=C/c1cc([N+](=O)[O-])ccc1Cl)c1cnccn1	0	0	0	71	0	0
Cc1c(Cc2ccccc2)c(=O)oc2c(C)c(OCC(=O)N[C@@H](Cc3ccccc3)C(=O)O)ccc12	0	0	0	0	0	0
S=c1[nH]nc(C2CCCCC2)n1/N=C/c1c(Cl)cccc1Cl	0	0	0	0	0	0
CNCc1cc(Br)c(OCC(=O)Nc2ccccc2OC)c(OC)c1	0	0	0	0	0	0
CCCCOc1ccc(CC(=O)NO)cc1	0	0	0	0	0	44
Cc1cccc(C(=O)n2c(=S)nc3cc(C)ccn32)c1	0	0	0	41	0	0
CCOc1ccc(C(=O)OCC(=O)Nc2ccc(SC(F)F)cc2)cc1OCC	0	0	0	0	0	25
CN(C(=O)c1ccc2c(c1)OCO2)C1(C(=O)NC2CCCCC2)CCCCC1	0	0	0	0	0	0
SMILES	TAAR1 antag	GPR7 antagonist	OX1R antag-1	OX1R antag-2	TAAR1 ag	CHO parental Ca
CCC(NC(=O)c1cc(COc2ccc(OC)cc2Cl)on1)c1ccncc1 (stereo not drawn)	0	0	0	0	0	0
Cc1cc2nc(N=C(N)N)nc(C)c2cc1C	0	19	-	-	0	-
O=C(NN=C1c2ccccc2-c2ccccc21)c1ccccc1Br	0	0	0	48.9	0	0
O=C(Nc1ccc(N2CCCC2)cc1)c1ccc(Br)o1	0	0	0	0	0	0
CCOC(=O)c1cc2c(OC)ccc(OC)c2n1CC(=O)c1ccccc1	0	0	0	0	0	0
CCOC(=O)c1sc(NC(=O)CSc2n[nH]c(-c3ccccc3)n2)c(C#N)c1C	0	0	46	0	0	40
COc1ccc(CNC(=O)c2cccnc2Sc2ccc(Cl)cc2)cc1	-	0	0	0	-	0
Cc1cc(C(=O)N/N=C/c2cccc([N+](=O)[O-])c2O)n[nH]1	0	0	0	0	0	0
O=C(CSc1ccc2ccccc2c1)NC1CCCc2ccccc21 (stereo not drawn)	0	0	0	71	0	0
O=C(NNC(=O)c1ccccc1O)c1cccc(Br)c1	0	0	0	0	0	0
CCOC(=O)C(C)Oc1cccc2c(=O)n(CC(=O)NCCc3ccccc3)ccc12 (stereo not drawn)	0	0	0	0	0	0
Oc1[nH]c2ccccc2c1N=Nc1ccccc1F	0	0	0	0	39	0
COc1ccc(NS(=O)(=O)c2cccc(C(=O)N(C)Cc3cccs3)c2)cc1	0	-	0	0	0	0
Oc1c(Br)cc(Br)cc1C=NCc1ccccc1	0	0	0	0	0	0
C#CCN(C)Cc1ccccc1	0	0	0	0	0	0
COc1ccc(N=C2NC(=O)S/C2=C\c2ccc(N(C)C)cc2)cc1	58	0	0	0	0	37
CCC(C)Sc1cc(-c2nc3cc(C)ccn3c2NC2CCCCC2)ccc1OC (stereo not drawn)	0	-	0	0	0	0
O=C(Nc1ccc(Cc2ccncc2)cc1)c1ccc(Cl)c([N+](=O)[O-])c1	74	0	77	128	0	83
Cc1ccc(C)c(-c2cc(C(=O)NNC(=S)NCC(C)C)c3ccccc3n2)c1	50	0	0	0	0	0
O=S(=O)(c1ccccc1)N(CC1CO1)c1cccc2ccccc12 (stereo not drawn)	0	0	0	67	0	0
CCn1c(N2CCN(C(=O)c3ccco3)CC2)nc2ccccc21	0	0	0	0	0	0
CC(C)Oc1ccc(CNC(=O)C2CCCN(S(=O)(=O)N3CCOCC3)C2)cc1 (stereo not drawn)	0	0	0	0	0	0
O=C(Nc1ncccn1)c1ccc(Cl)c([N+](=O)[O-])c1	0	0	0	26	0	0
COc1ccc(OCC(=O)NNC(=O)C2CCN(c3ncnc4sc(C)c(C)c34)CC2)cc1	0	-	0	0	0	0
O=C(NCc1ccccc1)[C@@H]1CCCN1C(=O)[C@H]1CCCN1C(=O)c1ccccc1F	0	-	-	-	0	-
COc1cc(C(C)=O)ccc1OCC(=O)Nc1ccc(S(=O)(=O)N2CCCCC2)cc1	0	-	-	-	0	-
